Source: ChEMBL document CHEMBL5236549, “Discovery of 2-Sulfinyl-Diazabicyclooctane Derivatives, Potential Oral β-Lactamase Inhibitors for Infections Caused by Serine β-Lactamase-Producing Enterobacterales” (J Med Chem, 2021)

Columns and labels:
[1] = AUC in dog at 5 mg/kg,iv by LC/MS/MS analysis; type: ADME, organism-based, Canis lupus familiaris; parameters: dose 5 mg/kg, route iv; conditions: in vivo
Procedure, shortened: (§1)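 Plasma of the parent acid measured by LC/MS/MS (methanol precipitation, positive ESI, external standard); oral values follow prodrug dosing (rat fed, dog and monkey fasted). AUC from 0 h to last time point by linear trapezoid; F from oral AUC versus iv AUC of the parent. N = 2 (rat, dog), N = 3 (monkey, mouse).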

[2] = Stability in rat serum assessed as compound remaining at 5 micromol/L incubated for 30 mins by LC-MS/MS analysis; type: ADME, cell-free; conditions: dose 5 µmol/L, read-out: Stability
Procedure, shortened: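 Pooled rat serum incubated with 5 μmol/L compound for 30 min at 37 °C, in duplicate; aliquot mixed with methanol, centrifuged, supernatant analysed by LC/MS/MS for % remaining.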

[3] = Total clearance in dog at 5 mg/kg,iv by LC/MS/MS analysis; type: ADME, organism-based, Canis lupus familiaris; conditions: in vivo
Procedure, shortened: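 Intravenous dosing (mouse 10, rat 1, dog 5, monkey 5 mg/kg); plasma quantified by LC/MS/MS after methanol precipitation with external standard; AUC by linear trapezoidal approximation; CLtot = dose/AUC.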

Enterobacter cloacae [4] = assay: Antibacterial activity against Enterobacter cloacae SR100108 assessed as inhibition of bacterial growth incubated for 16 to 20 hrs by CLSI based two-fold serial dilution method
Enterobacter cloacae [5] = assay: Antibacterial activity against Enterobacter cloacae SR36276 assessed as inhibition of bacterial growth incubated for 16 to 20 hrs by CLSI based two-fold serial dilution method
Escherichia coli [6] = assay: Antibacterial activity against Escherichia coli ATCC SR09613 assessed as reduction in bacterial growth by measuring minimum […] concentration incubated for 16 to 24 hrs by CLSI based two-fold serial dilution method; type: functional; conditions: time 16-24 hrs
Procedure, shortened: (§2)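 MPC₁ by broth microdilution: twofold serial dilutions of inhibitor in cation-adjusted Mueller Hinton broth containing ceftibuten at 1 μg/mL. Inoculum about 5 × 10⁴ cfu/well final, set from OD625. Incubation at 35 °C for 16−20 h. […] N = 1.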

Klebsiella pneumoniae [7] = assay: Antibacterial activity against Klebsiella pneumoniae ATCC SR201218 assessed as inhibition of bacterial growth incubated for 16 to 20 hrs by CLSI based two-fold serial dilution method
Enterobacter cloacae [8] = assay: Antibacterial activity against Enterobacter cloacae SR100108 assessed as reduction in bacterial growth by measuring minimum […] concentration incubated for 16 to 20 hrs by CLSI based two-fold serial dilution method; conditions: time 16-20 hrs
[9] = Inhibition of bacterial beta-lactamase KPC-2 using nitrocefin as substrate incubated for 20 mins; parameters: species or system Bacteria
Procedure, shortened: (§3)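 Nitrocefin hydrolysis read by absorbance. Enzyme titrated to give about 0.2 absorbance change over the no-enzyme control. Enzyme added to nitrocefin (final 50 μg/mL) plus inhibitor, no preincubation, read after 20 min at 35 °C. IC50 is 50% reduction of hydrolysis. N = 1.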

Escherichia coli [10] = assay: Antibacterial activity against Escherichia coli ATCC SR09613 assessed as inhibition of bacterial growth incubated for 16 to 20 hrs by CLSI based two-fold serial dilution method
[11] = AUC in rat at 1 mg/kg,iv by LC/MS/MS analysis; type: ADME, organism-based; parameters: dose 1 mg/kg, route iv; conditions: in vivo; procedure, shortened: as §1
[12] = AUC in mouse at 10 mg/kg,iv by LC/MS/MS analysis; type: ADME, organism-based; parameters: dose 10 mg/kg, route iv; conditions: in vivo; procedure, shortened: as §1
Klebsiella pneumoniae [13] = assay: Antibacterial activity against Klebsiella pneumoniae SR201325 assessed as reduction in bacterial growth by measuring minimum […] concentration incubated for 16 to 24 hrs by CLSI based two-fold serial dilution method; type: functional; conditions: time 16-24 hrs
Procedure, shortened: (§4)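 Inhibitor twofold serially diluted in cation-adjusted Mueller Hinton broth containing ceftibuten 1 μg/mL. About 5 × 10⁴ cfu/well, 35 °C for 16−20 h. […] N = 1.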

[14] = Inhibition of bacterial beta-lactamase OXA-48 using nitrocefin as substrate incubated for 20 mins; parameters: species or system Bacteria; procedure, shortened: as §3
Klebsiella pneumoniae [15] = assay: Antibacterial activity against Klebsiella pneumoniae SR100758 assessed as reduction in bacterial growth by measuring minimum […] concentration incubated for 16 to 24 hrs by CLSI based two-fold serial dilution method; type: functional; conditions: time 16-24 hrs; procedure, shortened: as §4
Klebsiella pneumoniae [16] = assay: Antibacterial activity against Klebsiella pneumoniae SR201325 assessed as inhibition of bacterial growth incubated for 16 to 20 hrs by CLSI based two-fold serial dilution method
Klebsiella pneumoniae [17] = assay: Antibacterial activity against Klebsiella pneumoniae SR09635 assessed as reduction in bacterial growth by measuring minimum […] concentration incubated for 16 to 20 hrs by CLSI based two-fold serial dilution method; conditions: time 16-20 hrs
[18] = Half life in dog at 5 mg/kg,iv by LC/MS/MS analysis; type: ADME, organism-based, Canis lupus familiaris; conditions: in vivo
Procedure, shortened: (§5)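 After iv dosing, T1/2 taken as ln 2/kel, with kel from the slope of the log concentration–time profile. Plasma levels measured by LC/MS/MS with an external standard.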

Klebsiella pneumoniae [19] = assay: Antibacterial activity against Klebsiella pneumoniae SR200263 assessed as reduction in bacterial growth by measuring minimum […] concentration incubated for 16 to 20 hrs by CLSI based two-fold serial dilution method; conditions: time 16-20 hrs
Klebsiella pneumoniae [20] = assay: Antibacterial activity against Klebsiella pneumoniae SR09635 assessed as inhibition of bacterial growth incubated for 16 to 20 hrs by CLSI based two-fold serial dilution method
Enterobacter cloacae [21] = assay: Antibacterial activity against Enterobacter cloacae SR200030 assessed as inhibition of bacterial growth incubated for 16 to 24 hrs by CLSI based two-fold serial dilution method; type: functional; conditions: time 16-24 hrs
Procedure, shortened: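 CLSI broth microdilution in cation-adjusted Mueller Hinton broth, twofold serial dilutions, about 5 × 10⁴ cfu/well from OD625, 35 °C for 16−20 h. MIC is the lowest concentration with no visible growth.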

[22] = Inhibition of bacterial beta-lactamase CMY-2 using nitrocefin as substrate incubated for 20 mins; parameters: species or system Bacteria; procedure, shortened: as §3
Klebsiella pneumoniae [23] = assay: Antibacterial activity against Klebsiella pneumoniae ATCC BAA1705 assessed as reduction in bacterial growth by measuring minimum potentiating concentration incubated for 16 to 20 hrs by CLSI based two-fold serial dilution method; conditions: time 16-20 hrs
Klebsiella pneumoniae [24] = assay: Antibacterial activity against Klebsiella pneumoniae SR200487 assessed as reduction in bacterial growth by measuring minimum […] concentration incubated for 16 to 20 hrs by CLSI based two-fold serial dilution method; conditions: time 16-20 hrs
Klebsiella pneumoniae [25] = assay: Antibacterial activity against Klebsiella pneumoniae ATCC SR201218 assessed as reduction in bacterial growth by measuring minimum […] concentration incubated for 16 to 24 hrs by CLSI based two-fold serial dilution method; type: functional; conditions: time 16-24 hrs; procedure, shortened: as §2
[26] = Half life in rat at 1 mg/kg,iv by LC/MS/MS analysis; type: ADME, organism-based; conditions: in vivo; procedure, shortened: as §5
[27] = Inhibition of bacterial beta-lactamase CTX-M-15 using nitrocefin as substrate incubated for 20 mins; parameters: species or system Bacteria
[28] = Total clearance in rat by LC-MS/MS analysis; type: ADME; conditions: in vivo

AUC [1]: 19.4 µg·h/mL
remaining at 0.5 h, 5 µM [2]: 85%
clearance [3]: 0.258 L/h/kg
MIC (Enterobacter cloacae [4]): > 32 mg/L
MIC (Enterobacter cloacae [5]): > 32 mg/L
MIC (Klebsiella pneumoniae [7]): > 32 mg/L
IC50 [9]: 0.014 µM
MIC (Escherichia coli [10]): 32 mg/L
AUC [11]: 0.62 µg·h/mL
AUC [12]: 4.92 µg·h/mL
IC50 [14]: 0.443 µM
MIC (Klebsiella pneumoniae [16]): > 32 mg/L
half-life [18]: 54 min
MIC (Klebsiella pneumoniae [20]): 32 mg/L
MIC (Enterobacter cloacae [21]): > 32 mg/L
IC50 [22]: 0.028 µM
half-life [26]: 12 min
IC50 [27]: 0.012 µM
clearance [28]: 1.62 L/h/kg
SMILES: C[S@@+]([O-])[C@@H]1CC[C@@H]2CN1C(=O)N2O[C@H](F)C(=O)[O-].[Na+]
MPC (Escherichia coli [6]): 0.125 µg/mL
MPC (Enterobacter cloacae [8]): 1 µg/mL
MPC (Klebsiella pneumoniae [13]): 2 µg/mL
MPC (Klebsiella pneumoniae [15]): 0.25 µg/mL
MPC (Klebsiella pneumoniae [17]): 2 µg/mL
MPC (Klebsiella pneumoniae [19]): 0.125 µg/mL
MPC (Klebsiella pneumoniae [23]): 0.063 µg/mL
MPC (Klebsiella pneumoniae [24]): 0.5 µg/mL
MPC (Klebsiella pneumoniae [25]): 2 µg/mL
